Source: PubChem
In the library only some 9.6% were active in any assay of this set; here they are far more common.
Lmaj promast: inhibitors of Leishmania major promastigote growth; AID 1063; inhibition, % at 10 µM; 200,000 tested, 9% active; Leishmania major promastigotes, resazurin fluorescence viability; in the data active = inhibition above about 50%;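 also: promastigotes grown with compound for 44 hours at 28 °C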
APP transl inh: APP translation inhibition; 190,000 tested, 0.82% active; inhibition, % at 2 µM; AID 1285; SH-SY5Y APP 5'UTR-luciferase reporter, luminescence;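 active = inhibition above a set limit, derived from the sample mean plus 3 SD, cut at about 45% in these data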
MT stabilize HCS: microtubule stabilizers in HeLa cells; % tubulin-high responders, % at 10 µM; HeLa tubulin immunostaining HCS, 24 h; share of cells brighter than vehicle mean+2SD; 200,000 tested, 0.83% active;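 active = plate Z-score above 3 for both tubulin-high and condensed-nucleus cell shares, with cell loss under 80%, at 10 µM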;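 also: anti alpha tubulin signal scored within the nucleus-defined area of each cell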
b-catenin transl: alters nuclear translocation of beta-catenin in HeLa cells; immunofluorescence imaging; nuclear translocation activity, % at 5 µM; 190,000 tested, 0.3% active; AID 1665;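 active = nuclear translocation activity above 50% at 5 µM, with a well cell count of 50 or more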;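 also: per-cell ratio of nuclear to cytoplasmic median beta-catenin stain intensity; plate controls were DMSO negative control for no effect and GSK-3 inhibitor IX positive control for full effect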
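Test system: human HeLa cells, endogenous beta-catenin. Times: 24 h compound exposure, 37°C. Measured by: beta-catenin immunofluorescence imaging with DAPI.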
Ba/F3 V617F tox: lowers viability of Ba/F3 cells expressing EpoR and JAK2V617F; inhibition, % at 5.6 µM; 220,000 tested, 1.1% active; ATP luminescence;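 active = inhibition above the campaign mean plus 3 SD over all tested compounds, cut at about 24% in these data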;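 also: cytokine-independent growth of Ba/F3 cells driven by EpoR plus mutant JAK2; 0% = DMSO-treated cells and 100% = JAK inhibitor I control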
BaF3 tox: reduces parental Ba/F3 cell viability, JAK2V617F counter-screen; CellTiter-Glo ATP luminescence; inhibition, % at 5.6 µM; 220,000 tested, 1.1% active;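 active = inhibition above a per-campaign cutoff, the mean inhibition of all tested compounds plus 3 SD, cut at about 27% in these data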;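 also: 0% = DMSO wells and 100% = JAK Inhibitor I control wells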
* marks the source's active call; other numbers are inactive results; x = no result shown.

SMILES | Lmaj promast | APP transl inh | MT stabilize HCS | b-catenin transl | Ba/F3 V617F tox | BaF3 tox
O=C1COc2ccc(-c3csc(=Nc4ccc(OC(F)F)cc4)n3CC3CCCO3)cc2N1 (centres undefined) | 99.5* | 16.3 | 1.8 | -1.2 | 1.7 | 2.4
COc1ccccc1/C=C/[C@@H]1C[C@H]2CN(Cc3cccc(Cl)c3)C(=O)[C@]23CCCN13 | 4.0 | 0.5 | 1.5 | 0.3 | -2.1 | 9.6
CCNc1ccccc(C(=O)/C=C/c2ccc3c(c2)OCO3)c1=O | 63.4* | 12.7 | 1.6 | -4.2 | -2.9 | 0.9
Cc1cccc(NC(=O)CCc2ccc(S(=O)(=O)NC3CCCCC3)cc2)c1 | -1.5 | -5.5 | 2.0 | -4.0 | 1.1 | 2.8
CC(=O)Nc1ccc2nc(NC(=O)CCc3ccccc3)sc2c1 | 5.6 | -8.4 | 5.7 | -3.0 | 5.5 | 7.2
Cc1ccc(NC(=O)ON=C2CCCC2)cc1 | 84.2* | -38.3 | 1.2 | 0.6 | 3.8 | 6.6
CCC12CN(C(=O)c3ccc(C)cc3)CC(CC)(CN(C(=O)c3ccc(C)cc3)C1)C2=O | 51.9* | 14.7 | 4.3 | -0.5 | 2.2 | 5.0
O=C(NC1CCCCC1)c1sc(=S)n2c1[nH]c(=O)c1ccccc12 | -11.3 | -7.3 | 2.7 | 4.3 | -1.7 | 0.8
Cc1ccc(S(=O)(=O)Oc2cccc(/C=N/n3cnnc3)c2)cc1 | 66.8* | 4.0 | 4.0 | -1.6 | 0.2 | 4.9
COc1ccc(-c2nn(-c3ccccc3)cc2/C=C/C(=O)N2CCOCC2)cc1OC | 28.1 | -8.0 | 5.5 | 0.1 | 3.5 | 3.3
COc1cccc(N2CCN(Cc3nc4scc(-c5ccccc5)c4c(=O)[nH]3)CC2)c1 | -4.4 | -14.0 | 14.8* | 8.3 | 0.0 | 6.7
CCN(CC)C(=S)SCC(=O)c1ccc(Br)cc1 | -1.4 | -42.7 | 3.5 | -3.5 | -1.4 | 3.6
C=CCOC(=O)C1=C[C@@H](C2CCCCC2)C[C@@H](OCc2ccc(CO)cc2)O1 | 24.9 | -0.2 | 3.3 | -2.1 | -1.7 | -0.2
Cc1ccc(C)c(OCC(=O)O/N=C(\N)c2cccc([N+](=O)[O-])c2)c1 | x | x | x | 1.3 | 4.3 | 5.6
COc1ccc2o/c(=N/NC(=S)Nc3ccccc3)c(C(N)=O)cc2c1 | -1.9 | -10.6 | 7.1 | -0.5 | -0.7 | 7.5
COc1ccc2cc3cc(C(=O)NCCN4CCc5ccccc5C4)oc3nc2c1 | 98.9* | -6.8 | 0.8 | x | -4.6 | 1.4
CCOC(=O)c1cnn(-c2ncnc3sc4c(c23)CCC4)c1N | 2.9 | -18.5 | 3.4 | 1.8 | 2.0 | 4.1
CN1CCC(OC(=O)c2ccc(Cl)cc2Cl)CC1 | 96.3* | 10.0 | 3.0 | -3.1 | 1.0 | 6.0
Cc1ccc(-n2[nH]c(C)c(/C=N/c3ccccn3)c2=O)cc1 | -6.8 | -12.4 | 2.1 | 2.5 | 10.9 | 16.0
Cc1oc(-c2cc(F)ccc2F)nc1CN(C)Cc1ccc2nccnc2c1 | 75.3* | 11.9 | 4.0 | -0.3 | 0.5 | 3.5
COC(=O)c1ccc(/C=C/C(=O)c2cccc(OC)c2)cc1 | 4.8 | -50.7 | 3.3 | -1.7 | -3.9 | 3.6
CC(C)(CC(=O)O)CC(=O)Nc1cc(C(F)(F)F)cc(C(F)(F)F)c1 | x | x | x | -1.3 | 1.0 | -3.4
O=C(CCc1c[nH]c2ccccc12)N/N=C/c1ccc2c(c1)OCO2 | 2.6 | -13.6 | 4.2 | -1.3 | -2.8 | 1.7
CCCn1c(N)nc2ccccc21 | 20.1 | -5.6 | 3.9 | -3.3 | -1.8 | 2.3
CCn1c(=O)cc(C(=O)OC)sc1=Nc1ccc(F)c(F)c1 | 86.2* | -6.7 | 8.6 | x | -2.3 | 4.9
SMILES | Lmaj promast | APP transl inh | MT stabilize HCS | b-catenin transl | Ba/F3 V617F tox | BaF3 tox
N#C/C(=C(/O)C(Cl)(Cl)Cl)c1nc2ccccc2[nH]1 | x | x | x | 0.2 | 1.3 | -0.8
O=C(N/N=C/c1c(O)n(Cc2ccccc2)c(=O)c2ccccc12)c1cccnc1 | -2.3 | -24.3 | 3.9 | -4.0 | 5.0 | 13.6
C=CC(=O)NCCCc1cc(C(C)(C)C)c(O)c(C(C)(C)C)c1 | 22.7 | 18.7 | 2.0 | 0.9 | 3.4 | 7.8
Cc1ccc(C)c(NC(=S)c2ccccn2)c1 | 98.3* | -8.0 | 3.2 | 0.3 | -1.1 | 4.4
O=C1N=c2ccccc2=C1c1c(O)n(-c2cccc(F)c2)[nH]c1=O | 60.9* | 4.6 | 2.4 | -1.3 | 0.0 | 4.8
c1ccc2sc(Nc3nc4cc5c(cc4s3)OCO5)nc2c1 | 90.0* | -195.0 | 4.3 | -5.1 | 2.3 | 8.9
CCC(C)NCCOCCSc1ccc(Cl)cc1 (centres undefined) | 97.4* | -15.9 | 1.5 | 1.2 | -0.4 | 4.1
O=C(c1ccc2c(c1)OCO2)C1CCCN(Cc2ccc3nsnc3c2)C1 (centres undefined) | 91.8* | -13.3 | 2.1 | 0.0 | -0.4 | 2.0
OC(COc1ccccc1Cl)CN1CCN(CC(O)COc2ccccc2Cl)CC1 (centres undefined) | 88.4* | -2.7 | 2.5 | 0.4 | -2.1 | 1.9
O=C(CN1C(=O)C2CC=C(Cl)CC2C1=O)NCc1ccccc1 (centres undefined) | -8.1 | 7.7 | 4.2 | -1.1 | 2.0 | 9.3
COc1c(O)ccc(/C=N/NC(=O)c2ccc3c(c2)OCCO3)c1[N+](=O)[O-] | x | x | x | -0.8 | -1.6 | -1.4
CCN1C/C(=C/c2cccs2)c2nc3ccccc3c(C(=O)O)c2C1 | x | x | x | -0.2 | -2.9 | 1.3
Cc1cc(NC(=O)Nc2ccccc2F)ccc1Br | 1.2 | -212.7 | 3.7 | -0.8 | 3.8 | 4.1
CCn1ncc([N+](=O)[O-])c1C(=O)NC1CCCCC1 | -2.1 | 7.5 | 2.1 | -1.7 | 0.0 | 1.5
COc1cccc(-n2c(SCC(=O)NCc3ccco3)nnc2-c2c[nH]c3ccccc23)c1 | 98.4* | 12.2 | 3.4 | 1.9 | -3.0 | 2.4
COC(=O)COc1cccc(NC(=O)c2cccs2)c1 | 60.6* | -5.1 | 3.4 | -1.0 | -2.4 | 6.0
O=C(N/N=C/c1ccc([N+](=O)[O-])o1)c1cn(-c2ccccc2)nc1-c1ccc(Cl)cc1 | 75.6* | -12.4 | 2.9 | 1.2 | 4.2 | 8.4
NN1C(=O)NC(c2ccccc2)(c2ccccc2)C1=O | -2.5 | -5.2 | 1.2 | -0.9 | -0.1 | 7.6
CC(C)OC(=O)c1cc2c(ccn2C)n1CC(=O)N1CCC(Cc2ccccc2)CC1 | 14.6 | 4.4 | 3.4 | 1.7 | 4.8 | 7.9
CCN1C(=O)C(CC(=O)Nc2ccc(OC)cc2)N(CCCN2CCN(c3ccc(F)cc3)CC2)C1=S (centres undefined) | 73.5* | 5.7 | 4.2 | 0.3 | 9.2 | 3.5
O=C(CCc1n[nH]c(=O)[nH]c1=O)N/N=C/c1ccco1 | -5.6 | 2.4 | 4.8 | -1.3 | -4.0 | 0.3
CCOC(=O)c1ccc(NC(=S)NN2CCOCC2)cc1 | 53.2* | -12.1 | 2.1 | 0.9 | 0.6 | 7.3
COc1ccc(OC)c(-n2c(SCC(=O)NCc3ccco3)nnc2-c2c[nH]c3ccccc23)c1 | 96.3* | -14.8 | 4.2 | 0.3 | 4.3 | 3.7
N#C/C(=C\C=C\c1ccccc1[N+](=O)[O-])C(=O)NC1CCCCC1 | 91.1* | 1.9 | 2.8 | -0.9 | 0.1 | 0.4
COc1ccc(Br)cc1CNC(=O)C1CCN(S(=O)(=O)N2CCC(C)CC2)CC1 | -5.9 | 7.4 | 1.9 | -4.6 | 1.2 | 6.9
Cc1ccc2c(CC(=O)O)coc2c1 | -7.1 | -6.8 | 2.3 | -0.8 | -3.2 | -0.1
Cc1cc(Nc2cccc(Cl)c2)nc(NCc2ccccc2)n1 | 100.4* | 5.0 | 2.7 | 0.5 | 20.3 | 7.0
